Laboratory results from ChEMBL document CHEMBL2034841, “Synthesis and evaluation of (2-(4-methoxyphenyl)-4-quinolinyl)(2-piperidinyl)methanol (NSC23925) isomers to reverse multidrug resistance in cancer” (J Med Chem, 2012).
Active and inactive are the calls of the source. The rule behind the calls is not given here.

Legend:
[1] = biological target: T1, ATP-dependent translocase ABCB1 (Homo sapiens, UniProt P08183); test: Inhibition of MDR1-mediated drug resistance in human multidrug-resistant SKOV3TR cells at 0.5 uM assessed as potentiation of paclitaxel potency by incubated for 6 days by MTT assay; type: cell-based; details: 144 h
T1 sequence (P08183 whole entry): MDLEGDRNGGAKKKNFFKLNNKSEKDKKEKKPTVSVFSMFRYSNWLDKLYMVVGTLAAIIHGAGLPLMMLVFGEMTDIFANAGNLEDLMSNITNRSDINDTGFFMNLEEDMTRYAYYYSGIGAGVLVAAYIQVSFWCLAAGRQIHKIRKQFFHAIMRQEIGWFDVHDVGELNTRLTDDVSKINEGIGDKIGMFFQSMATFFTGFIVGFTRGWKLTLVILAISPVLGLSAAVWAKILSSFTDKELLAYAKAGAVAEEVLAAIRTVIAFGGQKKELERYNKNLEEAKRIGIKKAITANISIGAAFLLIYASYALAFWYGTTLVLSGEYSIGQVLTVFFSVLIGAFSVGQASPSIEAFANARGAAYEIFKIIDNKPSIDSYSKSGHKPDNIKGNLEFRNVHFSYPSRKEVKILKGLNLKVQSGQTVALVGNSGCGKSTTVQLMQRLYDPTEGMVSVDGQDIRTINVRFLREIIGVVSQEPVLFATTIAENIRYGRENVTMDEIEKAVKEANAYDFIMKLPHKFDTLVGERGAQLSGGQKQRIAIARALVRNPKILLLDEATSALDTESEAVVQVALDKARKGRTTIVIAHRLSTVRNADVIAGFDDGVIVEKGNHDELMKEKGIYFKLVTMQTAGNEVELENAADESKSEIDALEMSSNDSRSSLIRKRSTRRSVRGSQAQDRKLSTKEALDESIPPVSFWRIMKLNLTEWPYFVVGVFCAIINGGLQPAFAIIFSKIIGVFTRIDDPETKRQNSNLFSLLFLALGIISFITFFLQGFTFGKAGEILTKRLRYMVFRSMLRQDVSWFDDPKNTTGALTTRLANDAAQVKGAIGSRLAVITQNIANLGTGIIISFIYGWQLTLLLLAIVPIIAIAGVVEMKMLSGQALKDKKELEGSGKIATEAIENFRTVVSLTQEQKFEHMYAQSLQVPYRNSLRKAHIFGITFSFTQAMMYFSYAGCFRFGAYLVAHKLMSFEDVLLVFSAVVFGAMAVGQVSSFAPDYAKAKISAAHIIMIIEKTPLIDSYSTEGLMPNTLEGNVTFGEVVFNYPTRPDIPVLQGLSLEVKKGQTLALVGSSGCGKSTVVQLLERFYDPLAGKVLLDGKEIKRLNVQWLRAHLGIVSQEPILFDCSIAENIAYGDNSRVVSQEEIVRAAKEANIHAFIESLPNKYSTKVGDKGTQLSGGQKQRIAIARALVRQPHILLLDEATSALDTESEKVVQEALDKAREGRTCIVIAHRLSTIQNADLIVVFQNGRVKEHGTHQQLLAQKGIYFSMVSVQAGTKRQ
In short: (§1)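 SKOV-3_TR cells were seeded at 2000/well in RPMI 1640 complete medium with varying paclitaxel concentrations plus the test agent at a fixed 0.1, 0.5 or 1 μM for 6 days. Viability was read by MTT, and IC50 was taken from fitted dose–response curves in triplicate wells. Fold reversal = IC50 without agent ÷ IC50 with agent.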

[2] = biological target: T1, ATP-dependent translocase ABCB1; test: Inhibition of MDR1-mediated drug resistance in human multidrug-resistant SKOV3TR cells at 1 uM assessed as potentiation of paclitaxel potency by incubated for 6 days by MTT assay; type: cell-based; details: 144 h; in short: as §1
[3] = biological target: T1, ATP-dependent translocase ABCB1; test: Inhibition of MDR1-mediated drug resistance in human multidrug-resistant SKOV3TR cells at 0.1 uM assessed as potentiation of paclitaxel potency by incubated for 6 days by MTT assay; type: cell-based; details: 144 h; in short: as §1
[4] = biological target: T1, ATP-dependent translocase ABCB1; test: Inhibition of MDR1 in human multidrug-resistant MCF7adr cells assessed as potentiation of doxorubicin-induced apoptosis at 1 uM incubated for 72 hrs by M30-apoptosense ELISA assay
In short: (§2)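 MCF-7adr or SW480_TR cells were seeded at 8000/well for 24 h, then treated for 72 h with 0.5 μM doxorubicin, 1 μM test agent, or both. Cells were lysed with 10% NP-40, and apoptosis was quantified by M30-Apoptosense ELISA following kit instructions.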

SKOV-3TR (Homo sapiens) [5] = test: Potentiation of 20 mg/kg, ip paclitaxel antitumor potency in human multidrug-resistant SKOV-3TR cells xenografted in Crl:SHO-Prkdc'SCIDHr'hr nude mouse assessed as increase in tumor growth inhibition at 50 mg/kg, ip dosed twice weekly for two weeks starting two weeks post tumor cells implantation
[6] = biological target: T1, ATP-dependent translocase ABCB1; test: Inhibition of MDR1 in human multidrug-resistant SW480TR cells assessed as potentiation of doxorubicin-induced cell death at 1 uM incubated for 72 hrs by MTT assay; type: cell-based
[7] = biological target: T1, ATP-dependent translocase ABCB1; test: Inhibition of MDR1 in human multidrug-resistant MCF7adr cells assessed drug level causing half maximal reversal of calcein AM accumulation deficit by fluorescence microscopy; details: read-out: INH
In short: (§3)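 Vybrant calcein AM efflux assay. Resistant cells (5000/well) were cultured for 24 h, then treated in triplicate with a range of test-agent concentrations for 1 h, followed by calcein AM for 30 min. Intracellular calcein fluorescence was imaged by fluorescence microscopy, and accumulation was compared across doses.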

[8] = biological target: T2, Broad substrate specificity ATP-binding cassette transporter ABCG2 (Homo sapiens, UniProt Q9UNQ0); test: Inhibition of BCRP-mediated drug resistance in human multidrug-resistant MCF7/MX cells; type: cell-based
T2 sequence (Q9UNQ0 whole entry): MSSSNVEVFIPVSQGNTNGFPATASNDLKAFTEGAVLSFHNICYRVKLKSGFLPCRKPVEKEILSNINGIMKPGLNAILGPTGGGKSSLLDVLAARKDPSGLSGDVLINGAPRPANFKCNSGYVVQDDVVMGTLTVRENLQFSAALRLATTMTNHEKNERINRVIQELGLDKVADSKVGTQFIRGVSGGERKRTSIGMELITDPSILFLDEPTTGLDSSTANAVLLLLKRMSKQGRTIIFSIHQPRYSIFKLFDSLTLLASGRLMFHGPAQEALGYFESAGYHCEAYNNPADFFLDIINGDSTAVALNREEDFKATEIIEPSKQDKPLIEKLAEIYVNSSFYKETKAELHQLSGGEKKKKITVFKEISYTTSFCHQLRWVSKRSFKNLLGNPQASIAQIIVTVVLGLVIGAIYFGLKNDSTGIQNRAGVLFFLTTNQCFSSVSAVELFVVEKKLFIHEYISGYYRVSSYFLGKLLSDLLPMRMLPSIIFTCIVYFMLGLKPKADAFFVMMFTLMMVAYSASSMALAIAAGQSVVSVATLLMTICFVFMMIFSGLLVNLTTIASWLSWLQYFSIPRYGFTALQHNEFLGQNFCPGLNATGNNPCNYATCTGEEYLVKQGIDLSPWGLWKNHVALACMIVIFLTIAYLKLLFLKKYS
In short: (§4)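 H-69AR (MRP1) or MCF-7/MX (BCRP) cells were plated in 96-well plates and treated with chemotherapy drugs plus the test agent as in the Pgp reversal assay: 2000 cells/well, 6 days, MTT read-out. IC50 values came from triplicate dose–response curves. Cells were grown in RPMI 1640 with 10% FBS at 37 °C, 5% CO2.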

[9] = biological target: T1, ATP-dependent translocase ABCB1; test: Inhibition of MDR1 in human multidrug-resistant MCF7adr cells assessed as increase in calcein AM accumulation by fluorescence microscopy; in short: as §3
[10] = biological target: T1, ATP-dependent translocase ABCB1; test: Inhibition of MDR1 in human multidrug-resistant MCF7adr cells assessed as potentiation of doxorubicin-induced cell death at 1 uM incubated for 72 hrs by MTT assay
[11] = biological target: T1, ATP-dependent translocase ABCB1; test: Inhibition of MDR1 in human multidrug-resistant MCF7adr cells assessed drug level causing maximal reversal of calcein AM accumulation deficit by fluorescence microscopy; in short: as §3
[12] = biological target: T1, ATP-dependent translocase ABCB1; test: Inhibition of MDR1 in human multidrug-resistant SW480TR cells assessed drug level causing maximal reversal of calcein AM accumulation deficit by fluorescence microscopy; type: cell-based; in short: as §3
Mus musculus [13] = test: Toxicity in human multidrug-resistant SKOV-3TR cells xenografted in Crl:SHO-Prkdc'SCIDHr'hr nude mouse assessed as effect on body weight at 50 mg/kg, ip dosed twice weekly for two weeks starting two weeks post tumor cells implantation; details: in vivo
Mus musculus [14] = test: Toxicity in human multidrug-resistant […] cells xenografted in Crl:SHO-Prkdc'SCIDHr'hr nude mouse assessed as mortality incidence at 50 mg/kg, ip dosed twice weekly for two weeks starting two weeks post tumor cells implantation; type: organism-based; design: dose 50 mg/kg, route intraperitoneal; details: in vivo
In short: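 […] cells injected subcutaneously with matrigel on day one. Dosing began two weeks later: ip injection twice a week for two weeks, given alone (50 mg/kg) or with paclitaxel (20 mg/kg); saline-injected controls. Mice checked daily for health and tumor growth. Toxicity judged from animal weight and mortality.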

[15] = biological target: T1, ATP-dependent translocase ABCB1; test: Inhibition of MDR1 in human multidrug-resistant SW480TR cells assessed as potentiation of doxorubicin-induced apoptosis at 1 uM incubated for 72 hrs by M30-apoptosense ELISA assay; type: cell-based; in short: as §2
[16] = biological target: T1, ATP-dependent translocase ABCB1; test: Inhibition of MDR1 in human multidrug-resistant SW480TR cells assessed as increase in calcein AM accumulation by fluorescence microscopy; type: cell-based; in short: as §3
[17] = biological target: Multidrug resistance-associated protein 1 (Homo sapiens, UniProt P33527); test: Inhibition of MRP1-mediated drug resistance in human multidrug-resistant H-69AR cells; type: cell-based; in short: as §4
Sequence of Multidrug resistance-associated protein 1 (P33527 whole entry): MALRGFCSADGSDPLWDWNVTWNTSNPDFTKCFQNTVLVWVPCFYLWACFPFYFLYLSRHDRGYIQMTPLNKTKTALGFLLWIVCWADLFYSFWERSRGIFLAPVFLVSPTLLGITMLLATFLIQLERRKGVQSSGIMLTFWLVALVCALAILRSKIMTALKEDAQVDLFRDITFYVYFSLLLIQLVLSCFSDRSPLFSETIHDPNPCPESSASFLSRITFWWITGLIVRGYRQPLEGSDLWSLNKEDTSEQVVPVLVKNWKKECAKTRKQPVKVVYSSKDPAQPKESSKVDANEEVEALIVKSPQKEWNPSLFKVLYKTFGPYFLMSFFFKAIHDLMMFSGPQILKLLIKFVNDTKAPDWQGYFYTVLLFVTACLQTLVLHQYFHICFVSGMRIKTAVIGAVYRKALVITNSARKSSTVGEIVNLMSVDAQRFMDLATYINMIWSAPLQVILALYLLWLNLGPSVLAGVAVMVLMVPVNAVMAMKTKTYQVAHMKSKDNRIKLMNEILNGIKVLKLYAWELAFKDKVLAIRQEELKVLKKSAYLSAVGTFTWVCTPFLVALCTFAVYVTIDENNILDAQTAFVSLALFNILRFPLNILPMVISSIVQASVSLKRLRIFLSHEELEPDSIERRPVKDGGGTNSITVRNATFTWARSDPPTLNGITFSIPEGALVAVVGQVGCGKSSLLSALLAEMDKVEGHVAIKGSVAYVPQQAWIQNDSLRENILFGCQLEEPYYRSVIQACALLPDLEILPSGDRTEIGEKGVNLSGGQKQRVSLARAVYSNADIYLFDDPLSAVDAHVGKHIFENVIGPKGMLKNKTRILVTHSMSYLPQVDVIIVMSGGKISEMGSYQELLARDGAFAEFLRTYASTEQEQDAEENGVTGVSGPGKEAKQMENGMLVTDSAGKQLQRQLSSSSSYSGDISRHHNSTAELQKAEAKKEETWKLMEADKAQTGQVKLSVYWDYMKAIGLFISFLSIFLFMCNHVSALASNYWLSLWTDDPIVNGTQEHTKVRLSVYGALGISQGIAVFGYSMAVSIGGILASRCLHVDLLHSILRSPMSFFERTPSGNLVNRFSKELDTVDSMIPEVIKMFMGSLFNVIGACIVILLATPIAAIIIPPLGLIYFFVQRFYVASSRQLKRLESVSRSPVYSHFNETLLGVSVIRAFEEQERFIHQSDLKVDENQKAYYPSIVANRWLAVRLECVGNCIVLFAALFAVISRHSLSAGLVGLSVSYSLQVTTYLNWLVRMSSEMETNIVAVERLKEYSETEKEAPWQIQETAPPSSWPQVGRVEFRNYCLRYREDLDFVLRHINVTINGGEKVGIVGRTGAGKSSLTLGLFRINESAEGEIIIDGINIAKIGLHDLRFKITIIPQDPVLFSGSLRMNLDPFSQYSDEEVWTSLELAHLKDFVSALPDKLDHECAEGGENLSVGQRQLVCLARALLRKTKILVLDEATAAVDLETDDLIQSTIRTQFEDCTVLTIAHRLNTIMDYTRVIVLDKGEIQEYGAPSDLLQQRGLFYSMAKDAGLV

SKOV-3TR (Homo sapiens) [18] = test: Antitumor activity against human multidrug-resistant SKOV-3TR cells xenografted in Crl:SHO-Prkdc'SCIDHr'hr nude mouse assessed as tumor growth inhibition at 50 mg/kg, ip dosed twice weekly for two weeks starting two weeks post tumor cells implantation
[19] = biological target: T1, ATP-dependent translocase ABCB1; test: Inhibition of MDR1 in human multidrug-resistant SW480TR cells assessed drug level causing half maximal reversal of calcein AM accumulation deficit by fluorescence microscopy; type: cell-based; details: read-out: INH; in short: as §3
SKOV-3TR (Homo sapiens) [20] = test: Antitumor activity against human multidrug-resistant SKOV-3TR cells xenografted in Crl:SHO-Prkdc'SCIDHr'hr nude mouse assessed as tumor growth inhibition at 20 mg/kg, ip dosed twice weekly for two weeks starting two weeks post tumor cells implantation

For `COc1ccc(-c2cc([C@@H](O)[C@@H]3CCCCN3)c3ccccc3n2)cc1.Cl`, the “inhibition (INH)” value [1] was “Not Active”, the “inhibition (INH)” value [2] was “Not Active” and the “inhibition (INH)” value [3] was “Not Active”.
`COc1ccc(-c2cc([C@@H](O)[C@H]3CCCCN3)c3ccccc3n2)cc1.Cl` was tested, and the “inhibition (INH)” value [1] was “Active”, the “inhibition (INH)” value [2] was “Active” and the “inhibition (INH)” value [3] was “Active”.
In the case of `COc1ccc(-c2cc([C@H](O)[C@H]3CCCCN3)c3ccccc3n2)cc1`, the “inhibition (INH)” value [4] is reported as “Active”, the Activity (SKOV-3TR (Homo sapiens) [5]) is reported as “Active” and the “inhibition (INH)” value [6] is reported as “Active”. For the same molecule, the IC50 [7] was 100 nM, the “inhibition (INH)” value [8] was “Not Active” and the “inhibition (INH)” value [1] was “Active”. The “inhibition (INH)” value [9] was “Dose-dependent effect”, the “inhibition (INH)” value [10] was “Active” and the INH [11] was 500 nM. The INH [12] was 500 nM, the Activity (Mus musculus [13]) was “Non-toxic” and the “inhibition (INH)” value [2] was “Active”. For the same molecule, the Activity (Mus musculus [14]) was “Non-toxic”, the “inhibition (INH)” value [15] was “Active” and the “inhibition (INH)” value [16] was “Dose-dependent effect”. The “inhibition (INH)” value [17] was “Not Active”, the “growth inhibition (GI)” value (SKOV-3TR (Homo sapiens) [18]) was “inactive” and the “inhibition (INH)” value [3] was “Active”. It also gave an IC50 [19] of 100 nM.
For `COc1ccc(-c2cc([C@H](O)[C@@H]3CCCCN3)c3ccccc3n2)cc1.Cl`, the “inhibition (INH)” value [1] was “Active”, the “inhibition (INH)” value [2] was “Active” and the “inhibition (INH)” value [3] was “Active”.
For `CC(=O)O[C@H]1C(=O)[C@@]2(C)[C@H]([C@H](OC(=O)c3ccccc3)[C@]3(O)C[C@H](OC(=O)[C@H](O)[C@@H](NC(=O)c4ccccc4)c4ccccc4)C(C)=C1C3(C)C)[C@]1(OC(C)=O)CO[C@@H]1C[C@@H]2O`, the “growth inhibition (GI)” value (SKOV-3TR (Homo sapiens) [20]) was “inactive”.
